Laboratory results reported in ChEMBL document CHEMBL4033777, “Next-Generation Hypoxic Cell Radiosensitizers: Nitroimidazole Alkylsulfonamides” (J Med Chem, 2018).
In brackets after ≈: the same amount, converted by molar mass.

Legend:
HCT-116 [1] = assay: Cytotoxicity against human HCT116 cells incubated for 4 hrs under aerobic condition measured after 5 days by sulforhodamine B assay; format: cell-based
Outline: (§1)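 STR-authenticated, mycoplasma-free HCT116 cells in αMEM + 5% FCS were seeded at 700 cells/well and allowed 2 h to attach. Drug was added from DMSO stocks (<1% DMSO) in serial 3-fold dilutions for 4 h, oxic or anoxic (Pd-catalyst anaerobic chamber, medium pre-equilibrated ≥3 days). After washing, cells regrew for 5 days before SRB staining and IC50 determination.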

HCT-116 [2] = assay: Hypoxia radiosensitization activity in human HCT116 cells assessed as sensitizer enhancement ratio by measuring ratio of radiation dose for 1% survival in absence to presence of compound at 0.08 mM preincubated for 1 hr followed by irradiation measured after 10 days by methylene blue staining-based cell counting method relative to misonidazole; format: functional
[3] = Solubility of the compound in alphaMEM containing 5% FCS and 1% DMSO by HPLC analysis; format: physicochemical
Outline: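 Saturated drug solutions were incubated at 37 °C in αMEM with 5% FCS and 1% DMSO. Dissolved drug was quantified by HPLC.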

HCT-116 [4] = assay: Hypoxia radiosensitization activity in human HCT116 cells assessed as survival ratio by measuring ratio of cell survival with radiation in absence to presence of compound at 0.08 mM preincubated for 1 hr followed by 6 to 29 Gy irradiation measured after 10 days by methylene blue staining-based cell counting method relative to misonidazole; format: functional
HCT-116 [5] = assay: Hypoxia radiosensitization activity in human HCT116 cells assessed as survival ratio by measuring ratio of cell survival with 15 Gy radiation in absence to presence of compound at anoxic IC50 preincubated for 1 hr followed by 15 Gy irradiation measured after 10 days by methylene blue staining-based cell counting method; format: functional
Outline: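 Anoxic HCT116 cells were seeded at 10^5/well and treated at the anoxic IC50 concentration for 1 h at room temperature. They were irradiated with 15 Gy (60Co, ~2 Gy/min) in a sealed steel box, then plated clonogenically. Colonies of >50 cells were counted […]. SR15 = survival with radiation / survival with drug + radiation.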

HCT-116 [6] = assay: Hypoxic cytotoxicity ratio of IC50 for human HCT116 cells under oxic condition to IC50 for human HCT116 cells under anoxic condition
Outline: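 HCT116 cells, 700 per well and attached 2 h, got a 4 h exposure to 3-fold serial dilutions (<1% DMSO) under air or in a Pd-catalyst anaerobic chamber with pre-equilibrated medium. Cells were washed, regrown 5 days, and stained with sulforhodamine B to give IC50. HCR = oxic IC50 / anoxic IC50.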

HCT-116 [7] = assay: Cytotoxicity against human HCT116 cells incubated for 4 hrs under anaerobic condition measured after 5 days by sulforhodamine B assay; format: functional, cell-based; outline: as §1
HCT-116 [8] = assay: Cytotoxicity against human HCT116 cells at anoxic IC50 incubated for 1 hr at 21 degC by clonogenic survival assay; conditions: hct-116, 1 h
HCT-116 [9] = assay: Hypoxia radiosensitization activity in human HCT116 cells assessed as sensitizer enhancement ratio by measuring ratio of radiation dose for 1% survival in absence to presence of compound at 0.08 mM preincubated for 1 hr followed by irradiation measured after 10 days by methylene blue staining-based cell counting method; format: functional
HCT-116 [10] = assay: Hypoxia radiosensitization activity in human HCT116 cells assessed as survival ratio by measuring ratio of cell survival with radiation in absence to presence of compound at 0.08 mM preincubated for 1 hr followed by 6 to 29 Gy irradiation measured after 10 days by methylene blue staining-based cell counting method; format: functional
HCT-116 [11] = assay: Hypoxia radiosensitization activity in human HCT116 cells assessed as survival ratio by measuring ratio of cell survival with radiation in absence to presence of compound at 0.68 mM preincubated for 1 hr followed by 6 to 29 Gy irradiation measured after 10 days by methylene blue staining-based cell counting method; format: functional
HCT-116 [12] = assay: Hypoxia radiosensitization activity in human HCT116 cells assessed as sensitizer enhancement ratio by measuring ratio of radiation dose for 1% survival in absence to presence of compound at 0.68 mM preincubated for 1 hr followed by irradiation measured after 10 days by methylene blue staining-based cell counting method relative to misonidazole; format: functional
HCT-116 [13] = assay: Hypoxia radiosensitization activity in human HCT116 cells assessed as sensitizer enhancement ratio by measuring ratio of radiation dose for 1% survival in absence to presence of compound at 0.68 mM preincubated for 1 hr followed by irradiation measured after 10 days by methylene blue staining-based cell counting method; format: functional
HCT-116 [14] = assay: Hypoxia radiosensitization activity in human HCT116 cells assessed as survival ratio by measuring ratio of cell survival with radiation in absence to presence of compound at 0.68 mM preincubated for 1 hr followed by 6 to 29 Gy irradiation measured after 10 days by methylene blue staining-based cell counting method relative to misonidazole; format: functional
HCT-116 [15] = assay: Hypoxia radiosensitization activity in human HCT116 cells assessed as sensitizer enhancement ratio by measuring ratio of radiation dose for 1% survival in absence to presence of compound at 2.1 mM preincubated for 1 hr followed by irradiation measured after 10 days by methylene blue staining-based cell counting method relative to misonidazole; format: functional
HCT-116 [16] = assay: Hypoxia radiosensitization activity in human HCT116 cells assessed as survival ratio by measuring ratio of cell survival with radiation in absence to presence of compound at 2.1 mM preincubated for 1 hr followed by 6 to 29 Gy irradiation measured after 10 days by methylene blue staining-based cell counting method; format: functional
HCT-116 [17] = assay: Hypoxia radiosensitization activity in human HCT116 cells assessed as sensitizer enhancement ratio by measuring ratio of radiation dose for 1% survival in absence to presence of compound at 2.1 mM preincubated for 1 hr followed by irradiation measured after 10 days by methylene blue staining-based cell counting method; format: functional
[18] = Electrophilicity of the compound in pH 7 phosphate buffer assessed as one-electron reduction potential
Outline: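 The one-electron reduction potential was set by pulse radiolysis equilibria at pH 7.0 (2.5 mM phosphate), established within 20 µs against benzylviologen, methylviologen or triquat. ΔE came from equilibrium constants via the Nernst equation, at three concentration ratios and 22 ± 2 °C.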

[19] = Cmax in tumor of NIH-III mouse xenografted with human HCT116 cells at 2.20 mmol/kg, iv administered as single dose by HPLC analysis; format: ADME, organism-based, Neoplasm; parameters: dose 2.2 mmol/kg, route intravenous; conditions: in vivo
Outline: (§2)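 Female NIH-III mice bearing subcutaneous HCT116 xenografts (10^6 cells inoculated). At ca. 300 mm3 tumor size, a single i.v. dose was given at the MAD or 75% of the MTD. Vehicle was 0.9% saline with 1% DMSO, or saline with 2 molar equivalents NaHCO3 for phosphate prodrugs. Plasma and tumor were sampled at multiple times by cardiac puncture and excision, assayed by HPLC, and analysed noncompartmentally.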

[20] = Tmax in plasma of NIH-III mouse xenografted with human HCT116 cells at 2.20 mmol/kg, iv administered as single dose by HPLC analysis; format: ADME, organism-based; conditions: 2.2 mmol/kg
Outline: (§3)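 Female NIH-III mice bearing subcutaneous HCT116 tumors (10^6 cells; ~300 mm3) got a single i.v. dose at the MAD or 75% of the MTD. Vehicle was saline with 1% DMSO, or saline with 2 equivalents of NaHCO3 for the phosphates. Plasma and tumor were sampled at multiple times by cardiac puncture and excision, drug was measured by HPLC, and Tmax came from noncompartmental analysis.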

HCT-116 [21] = assay: Hypoxia radiosensitization activity in human HCT116 cells assessed as survival ratio by measuring ratio of cell survival with radiation in absence to presence of compound at 1 mM preincubated for 1 hr followed by 6 to 29 Gy irradiation measured after 10 days by methylene blue staining-based cell counting method; format: functional
[22] = Tmax in tumor of NIH-III mouse xenografted with human HCT116 cells at 2.20 mmol/kg, iv administered as single dose by HPLC analysis; format: ADME, organism-based, Neoplasm; conditions: 2.2 mmol/kg; outline: as §3
HCT-116 [23] = assay: In vivo hypoxia radiosensitization activity in human HCT116 cells xenografted in NIH-III mouse assessed as survival ratio by measuring ratio of cell survival with 12.5 Gy radiation in absence to presence of compound at 2.20 mmol/kg, iv pretreated as single dose for 10 mins followed by irradiation measured after 18 hrs by excision assay; format: functional
HCT-116 [24] = assay: Hypoxia radiosensitization activity in human HCT116 cells assessed as survival ratio by measuring ratio of cell survival with radiation in absence to presence of compound at 1 mM preincubated for 1 hr followed by 6 to 29 Gy irradiation measured after 10 days by methylene blue staining-based cell counting method relative to misonidazole; format: functional
HCT-116 [25] = assay: Hypoxia radiosensitization activity in human HCT116 cells assessed as sensitizer enhancement ratio by measuring ratio of radiation dose for 1% survival in absence to presence of compound at 1 mM […] measured after 10 days by methylene blue staining-based cell counting method; format: functional
Plasma = assay: Cmax in plasma of NIH-III mouse xenografted with human HCT116 cells at 2.20 mmol/kg, iv administered as single dose by HPLC analysis; format: ADME, organism-based; parameters: dose 2.2 mmol/kg, route intravenous; conditions: in vivo; outline: as §2
HCT-116 [26] = assay: Hypoxia radiosensitization activity in human HCT116 cells assessed as sensitizer enhancement ratio by measuring ratio of radiation dose for 1% survival in absence to presence of compound at 1 mM preincubated for 1 hr followed by irradiation measured after 10 days by methylene blue staining-based cell counting method relative to misonidazole; format: functional
Mus musculus [27] = assay: Toxicity in NIH-III mouse xenografted with human HCT116 cells assessed as change in body weight with 12.5 Gy radiation at 2.20 mmol/kg, iv administered as single dose; conditions: in vivo
Mus musculus [28] = assay: Drug level in NIH-III mouse assessed as maximum achievable dose at 10 ml/kg, iv; format: ADME; conditions: in vivo
Outline: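 Non-tumor-bearing female NIH-III mice (~20 g) received freshly prepared solutions i.v. at 10 mL/kg in 0.9% saline with 1% DMSO, or saline with 2 molar equivalents NaHCO3 for phosphate prodrugs. MAD was the maximum dose that dissolved in the injection volume.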

HCT-116 [29] = assay: Hypoxia radiosensitization activity in human HCT116 cells assessed as survival ratio by measuring ratio of cell survival with radiation in absence to presence of compound at 0.81 mM preincubated for 1 hr followed by 6 to 29 Gy irradiation measured after 10 days by methylene blue staining-based cell counting method; format: functional
HCT-116 [30] = assay: Hypoxia radiosensitization activity in human HCT116 cells assessed as sensitizer enhancement ratio by measuring ratio of radiation dose for 1% survival in absence to presence of compound at 0.81 mM preincubated for 1 hr followed by irradiation measured after 10 days by methylene blue staining-based cell counting method relative to misonidazole; format: functional
HCT-116 [31] = assay: Hypoxia radiosensitization activity in human HCT116 cells assessed as survival ratio by measuring ratio of cell survival with radiation in absence to presence of compound at 0.81 mM preincubated for 1 hr followed by 6 to 29 Gy irradiation measured after 10 days by methylene blue staining-based cell counting method relative to misonidazole; format: functional
HCT-116 [32] = assay: Hypoxia radiosensitization activity in human HCT116 cells assessed as sensitizer enhancement ratio by measuring ratio of radiation dose for 1% survival in absence to presence of compound at 0.81 mM preincubated for 1 hr followed by irradiation measured after 10 days by methylene blue staining-based cell counting method; format: functional

SMILES | IC50 (HCT-116 [1]) [µM] | solubility [3] [mM] | Ratio (HCT-116 [5]) | Ratio IC50 (HCT-116 [6]) | IC50 (HCT-116 [7]) [µM] | Activity (HCT-116 [8]) | Ratio (HCT-116 [11]) | fold change (FC) (HCT-116 [12]) | Ratio (HCT-116 [13]) | fold change (FC) (HCT-116 [14]) | Activity [18] [mV] | further results
O=[N+]([O-])c1nccn1CS(=O)(=O)NCCN1CCOCC1 | 380 to 4800 | 450 (≈ 144 mg/mL) | 10.5 | 50 | 80 | Non-Toxic | – | – | – | – | – | fold change (FC) (HCT-116 [2]): 0.89; fold change (FC) (HCT-116 [4]): 0.51; Ratio (HCT-116 [9]): 1.28; Ratio (HCT-116 [10]): 3.9
Cc1ncc([N+](=O)[O-])n1CCS(=O)(=O)N1CCC(N(C)C)CC1 | – | 46.5 (≈ 16.1 mg/mL) | 12 | 2.9 | 700 | Non-Toxic | 25 | 1.15 | 1.67 | 2.3 | – | –
Cc1ncc([N+](=O)[O-])n1CCS(=O)(=O)NCCO | – | > 49.3 | 3.4 | 1.3 | 400 | Non-Toxic | 1.616 | 0.82 | 1.176 | 0.36 | – | –
O=[N+]([O-])c1cncn1CS(=O)(=O)NCCN1CCOCC1 | – | – | 60 | 1.4 | 2100 | Non-Toxic | – | – | – | – | – | fold change (FC) (HCT-116 [15]): 1.01; Ratio (HCT-116 [16]): 8.2; Ratio (HCT-116 [17]): 1.43
O=C(Cn1ccnc1[N+](=O)[O-])NCCO [ETANIDAZOLE] | – | > 200 | 7 | 19 | 1000 | Non-Toxic | – | – | – | – | -388 | Cmax [19]: 800 µM; Tmax [20]: 5 min; Ratio (HCT-116 [21]): 4.6; Tmax [22]: 5 min; Ratio (HCT-116 [23]): 8; fold change (FC) (HCT-116 [24]): 0.75; Ratio (HCT-116 [25]): 1.339; Cmax (Plasma): 3640 µM; fold change (FC) (HCT-116 [26]): 0.95; Activity (Mus musculus [27]): Non-Toxic; Drug uptake (Mus musculus [28]): 2.2 mmol/kg
O=[N+]([O-])c1nccn1CCS(=O)(=O)NCCO | 380 to 4800 | 75.3 (≈ 19.9 mg/mL) | 12 | 8 | 800 | Non-Toxic | – | – | – | – | -391 | Ratio (HCT-116 [29]): 4.2; fold change (FC) (HCT-116 [30]): 0.92; fold change (FC) (HCT-116 [31]): 0.54; Ratio (HCT-116 [32]): 1.27
